# Laboratory results from ChEMBL document CHEMBL3407400, “Design, synthesis and biological evaluations of chirally pure 1,2,3,4-tertrahydroisoquinoline analogs as anti-cancer agents” (Eur J Med Chem, 2015).
# Activity calls are given as the source filed them. The calls are words filed in the database; no cut-off is given here.
# Columns and labels:
# DU-145 [1] = assay: Cell cycle arrest in human DU145 cells assessed as G0/G1 phase at 1 uM after 48 hrs by propidium iodide based flow cytometry (reference value: 79.15 %); assay type: functional
# DU-145 [2] = assay: Induction of apoptosis in human DU145 cells assessed as activation of caspase 3 at 0.5 to 1 uM after 48 hrs by fluorometric assay relative to control; assay type: functional
# Summary of the method: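 DU-145 cells treated for 48 h. Fluorometric caspase-3 kit used: […] substrate added to cell lysate, 1 h at 37 °C. Fluorescence read at excitation 400 nm, emission 505 nm.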
# DU-145 [3] = assay: Induction of apoptosis in human DU145 cells assessed as necrotic cells at 0.5 uM after 48 hrs by annexin V FITC/PI dual staining assay (reference value: 0.31 %); assay type: functional
# DU-145 [4] = assay: Induction of apoptosis in human DU145 cells assessed as early apoptotic cells at 0.5 uM after 48 hrs by annexin V FITC/PI dual staining assay (reference value: 0.77 %); assay type: functional
# DU-145 [5] = assay: Induction of apoptosis in human DU145 cells assessed as late apoptotic cells at 1 uM after 48 hrs by annexin V FITC/PI dual staining assay (reference value: 2.47 %); assay type: functional
# DU-145 [6] = assay: Anticancer activity against human DU145 cells after 48 hrs by MTT assay; assay type: functional, cell-based; details: DU-145, 48 h
# Summary of the method: (§1)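 Cell lines held in DMEM or MEM with 10% FBS and antibiotic-antimycotic at 37 °C, 5% CO2. Cells seeded at 1 × 10⁴ per well in DMEM with 10% FBS and left 24 h. Compounds diluted in medium and added alongside vehicle control for 48 h. MTT (5 mg/mL) added for 4 h, formazan dissolved in DMSO, absorbance read at 570 nm.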
# DU-145 [7] = assay: Induction of apoptosis in human DU145 cells assessed as necrotic cells at 1 uM after 48 hrs by annexin V FITC/PI dual staining assay (reference value: 0.31 %); assay type: functional
# HepG2 = assay: Anticancer activity against human HepG2 cells after 48 hrs by MTT assay; assay type: functional, cell-based; details: HepG2, 48 h; summary of the method: as §1
# DU-145 [8] = assay: Induction of apoptosis in human DU145 cells assessed as DNA fragmentation at 0.5 uM after 48 hrs by agarose gel electrophoresis; assay type: functional, cell-based
# Summary of the method: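 DU-145 cells (1 × 10⁶) seeded, then treated 24 h later for 48 h. Lysate cleared, then digested with SDS/RNase A (2 h, 56 °C) and proteinase K (2 h, 37 °C). DNA precipitated with ammonium acetate and ice-cold ethanol, dissolved in TE. Laddering resolved on 2% agarose.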
# Tubulin = assay: Inhibition of tubulin (unknown origin) polymerization by fluorescence assay; assay type: protein-complex assay, Homo sapiens
# DU-145 [9] = assay: Disruption of microtubule network in human DU145 cells at 50 uM after 48 hrs by immunohistochemistry analysis; assay type: cell-based
# DU-145 [10] = assay: Cell cycle arrest in human DU145 cells assessed as S phase at 1 uM after 48 hrs by propidium iodide based flow cytometry (reference value: 1.65 %); assay type: functional
# DU-145 [11] = assay: Cell cycle arrest in human DU145 cells assessed as G2/M phase at 1 uM after 48 hrs by propidium iodide based flow cytometry (reference value: 6.75 %); assay type: functional
# DU-145 [12] = assay: Induction of apoptosis in human DU145 cells assessed as up regulation of Bax at 0.5 uM after 48 hrs by Western blot analysis relative to control; assay type: functional, cell-based
# DU-145 [13] = assay: Induction of apoptosis in human DU145 cells assessed as down regulation of Bcl2 at 0.5 uM after 48 hrs by Western blot analysis relative to control; assay type: functional, cell-based
# DU-145 [14] = assay: Cell cycle arrest in human DU145 cells assessed as G0/G1 phase at 0.5 uM after 48 hrs by propidium iodide based flow cytometry (reference value: 79.15 %); assay type: functional
# DU-145 [15] = assay: Induction of apoptosis in human DU145 cells assessed as late apoptotic cells at 0.5 uM after 48 hrs by annexin V FITC/PI dual staining assay (reference value: 2.47 %); assay type: functional
# DU-145 [16] = assay: Cell cycle arrest in human DU145 cells assessed as subG1 phase at 1 uM after 48 hrs by propidium iodide based flow cytometry (reference value: 9.36 %); assay type: functional
# MCF7 = assay: Anticancer activity against human MCF7 cells after 48 hrs by MTT assay; assay type: functional, cell-based; details: MCF7, 48 h; summary of the method: as §1
# DU-145 [17] = assay: Cell cycle arrest in human DU145 cells assessed as S phase at 0.5 uM after 48 hrs by propidium iodide based flow cytometry (reference value: 1.65 %); assay type: functional
# A549 = assay: Anticancer activity against human A549 cells after 48 hrs by MTT assay; assay type: functional, cell-based; details: A549, 48 h; summary of the method: as §1
# DU-145 [18] = assay: Cell cycle arrest in human DU145 cells assessed as subG1 phase at 0.5 uM after 48 hrs by propidium iodide based flow cytometry (reference value: 9.36 %); assay type: functional
# DU-145 [19] = assay: Cell cycle arrest in human DU145 cells assessed as G2/M phase at 0.5 uM after 48 hrs by propidium iodide based flow cytometry (reference value: 6.75 %); assay type: functional
# HeLa = assay: Anticancer activity against human HeLa cells after 48 hrs by MTT assay; assay type: functional, cell-based; summary of the method: as §1
# DU-145 [20] = assay: Induction of apoptosis in human DU145 cells assessed as viable cells at 1 uM after 48 hrs by annexin V FITC/PI dual staining assay (reference value: 96.45 %); assay type: functional; details: DU-145, 48 h, read-out: Activity
# DU-145 [21] = assay: Induction of apoptosis in human DU145 cells assessed as viable cells at 0.5 uM after 48 hrs by annexin V FITC/PI dual staining assay (reference value: 96.45 %); assay type: functional; details: DU-145, 48 h, read-out: Activity
# DU-145 [22] = assay: Induction of apoptosis in human DU145 cells assessed as early apoptotic cells at 1 uM after 48 hrs by annexin V FITC/PI dual staining assay (reference value: 0.77 %); assay type: functional
smiles,measurement,setting,value
Cc1ccc(S(=O)(=O)N2CC(=O)N3Cc4ccccc4[C@@H](OCc4ccccc4)[C@@H]3C2)cc1,Activity,DU-145 [1],46.74%
same,fold change (FC),DU-145 [2],3
same,Activity,DU-145 [3],0.63%
same,Activity,DU-145 [4],2.79%
same,Activity,DU-145 [5],25.79%
same,IC50,DU-145 [6],720 nM
same,Activity,DU-145 [7],4.48%
same,IC50,HepG2,870 nM
same,Activity,DU-145 [8],Active
same,IC50,Tubulin,1680 nM
same,Activity,DU-145 [9],Active
same,Activity,DU-145 [10],0.9%
same,Activity,DU-145 [11],44.17%
same,Activity,DU-145 [12],Active
same,Activity,DU-145 [13],Active
same,Activity,DU-145 [14],67.34%
same,Activity,DU-145 [15],6.47%
same,Activity,DU-145 [16],5.02%
same,IC50,MCF7,2510 nM
same,Activity,DU-145 [17],2.64%
same,IC50,A549,1260 nM
same,Activity,DU-145 [18],8.22%
same,Activity,DU-145 [19],17.68%
same,IC50,HeLa,3160 nM
same,viability at 1 µM,DU-145 [20],65.6%
same,viability at 0.5 µM,DU-145 [21],90.1%
same,Activity,DU-145 [22],4.15%
